According to publication PMC6044410 (Structure (London, England : 1993), 2017):
“And” between values parts separate entries of the source, which are not always exact repeats. Equal entries are not always repeated. Where two headings read alike, the source gives them in different places. Each block holds one molecule with its values, some of them ahead of it. Square brackets hold non-standard residues; d marks the D form. Peptide text beside a SMILES is read from it. * marks the point of attachment. FITC = O=C1OC2(c3ccc(O)cc3Oc3cc(O)ccc32)c2ccc(NC(=S)*)cc21; pT = C[C@@H](OP(=O)(O)O)[C@H](N)C(=O)O; pS = N[C@@H](COP(=O)(O)O)C(=O)O

Experiments:
[1] = target: human TopBP1 BRCT5, 641-746 (UniProt Q92547); test: fluorescence polarization titration; conditions: reference: pSer304 peptide mock-treated without λ phosphatase; sites S304
[2] = target: GST-hTopBP1 BRCT5 WT (Homo sapiens, UniProt Q92547); test: Fluorescence polarization binding, GST-hBRCT5 WT
[3] = target: TopBP1 BRCT4/5, untagged and GST-tagged forms (Homo sapiens, UniProt Q92547); test: Fluorescence polarization binding, untagged and GST-tagged TopBP1 forms compared
Method in brief: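 Untagged BRCT4/5 was prepared by overnight PreScission cleavage of the GST fusion at 4 °C, then anion exchange at pH 7.0, glutathione-bead removal of GST, and gel filtration. Read-out was ex 485/em 538 nm; KD was curve-fitted and averaged over ≥3 measurements.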

[4] = target: GST-hBRCT5 M689A (Homo sapiens, UniProt Q92547, M689A); test: Fluorescence polarization binding, GST-hBRCT5 M689A
[5] = target: T1, GST-human TopBP1 BRCT5 (641-746), wild type (human, UniProt Q92547 641-746); test: fluorescence polarisation
[6] = target: GST-human TopBP1 BRCT5 R681E/K682E (human, UniProt Q92547 641-746, R681E | K682E); test: fluorescence polarisation
[7] = target: GST-human TopBP1 BRCT5 K686E/K687E (human, UniProt Q92547 641-746, K686E | K687E); test: fluorescence polarisation
[8] = target: GST-human TopBP1 BRCT4/5 (549-746) (human, UniProt Q92547 549-746); test: fluorescence polarisation
[9] = target: GST-human TopBP1 BRCT5 S654A (human, UniProt Q92547 641-746, S654A); test: fluorescence polarisation
[10] = target: T1, GST-human TopBP1 BRCT5 (641-746), wild …; test: fluorescence polarisation; remark: listed apart in the source
[11] = target: GST-human TopBP1 BRCT5 A707K (human, UniProt Q92547 641-746, A707K); test: fluorescence polarisation
[12] = target: GST-human TopBP1 BRCT5 A707D (human, UniProt Q92547 641-746, A707D); test: fluorescence polarisation
[13] = target: GST-human TopBP1 BRCT5 Y678A (human, UniProt Q92547 641-746, Y678A); test: fluorescence polarisation
[14] = target: GST-human TopBP1 BRCT5 M689A (human, UniProt Q92547 641-746, M689A); test: fluorescence polarisation
[15] = target: T2, mouse TopBP1 BRCT4/5 (553-749), untagged (mouse, UniProt Q6ZQF0 553-749); test: fluorescence polarisation
T2 sequence (looked up): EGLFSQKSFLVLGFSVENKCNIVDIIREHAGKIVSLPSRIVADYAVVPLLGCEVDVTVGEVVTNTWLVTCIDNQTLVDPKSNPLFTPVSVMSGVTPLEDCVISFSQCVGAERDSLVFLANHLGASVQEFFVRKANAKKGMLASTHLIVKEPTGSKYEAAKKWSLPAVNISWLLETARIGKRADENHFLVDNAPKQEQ

[16] = target: human TopBP1 BRCT4/5 (549-746), untagged (human, UniProt Q92547 549-746); test: fluorescence polarisation
[17] = target: GST-human TopBP1 BRCT5 K704A (human, UniProt Q92547 641-746, K704A); test: fluorescence polarisation
[18] = target: T1, GST-human TopBP1 BRCT5 (641-746), wild …; test: fluorescence polarisation; remark: listed apart in the source

T1 sequence (Q92547 641-746): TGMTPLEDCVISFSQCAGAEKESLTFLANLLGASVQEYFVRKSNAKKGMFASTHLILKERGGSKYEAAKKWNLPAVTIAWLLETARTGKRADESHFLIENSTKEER
GST-hTopBP1 BRCT5 WT, sequence (Q92547 641-746): as above
GST-human TopBP1 BRCT5 S654A, sequence (Q92547 641-746 S654A): as the sequence (Q92547 641-746) above, with S14A counted along it
GST-human TopBP1 BRCT5 A707K, sequence (Q92547 641-746 A707K): as the sequence (Q92547 641-746) above, with A67K counted along it
GST-human TopBP1 BRCT5 R681E/K682E, sequence (Q92547 641-746 R681E/K682E): as the sequence (Q92547 641-746) above, with R41E, K42E counted along it
GST-human TopBP1 BRCT5 Y678A, sequence (Q92547 641-746 Y678A): as the sequence (Q92547 641-746) above, with Y38A counted along it
human TopBP1 BRCT4/5 (549-746), untagged, sequence (Q92547 549-746): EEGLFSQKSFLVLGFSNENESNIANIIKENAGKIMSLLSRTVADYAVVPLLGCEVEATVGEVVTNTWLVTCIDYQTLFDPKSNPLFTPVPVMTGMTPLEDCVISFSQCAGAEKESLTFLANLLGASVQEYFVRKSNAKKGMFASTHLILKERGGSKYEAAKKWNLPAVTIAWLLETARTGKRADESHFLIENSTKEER
TopBP1 BRCT4/5, untagged and GST-tagged forms, sequence (Q92547 549-746): as above
GST-human TopBP1 BRCT4/5 (549-746), sequence (Q92547 549-746): as above
GST-hBRCT5 M689A, sequence (Q92547 641-746 M689A): as the sequence (Q92547 641-746) above, with M49A counted along it
GST-human TopBP1 BRCT5 M689A, sequence (Q92547 641-746 M689A): as the sequence (Q92547 641-746) above, with M49A counted along it
GST-human TopBP1 BRCT5 K686E/K687E, sequence (Q92547 641-746 K686E/K687E): as the sequence (Q92547 641-746) above, with K46E, K47E counted along it
GST-human TopBP1 BRCT5 A707D, sequence (Q92547 641-746 A707D): as the sequence (Q92547 641-746) above, with A67D counted along it
GST-human TopBP1 BRCT5 K704A, sequence (Q92547 641-746 K704A): as the sequence (Q92547 641-746) above, with K64A counted along it

Molecule: CC[C@H](C)[C@H](NC(=O)[C@@H](NC(=O)[C@H](CCC(=O)O)NC(=O)[C@H](CCC(=O)O)NC(=O)[C@@H]1CCCN1C(=O)[C@H](CO)NC(=O)[C@@H]1CCCN1C(=O)[C@@H]1CCCN1C(=O)[C@@H](NC(=O)[C@H](Cc1ccccc1)NC(=O)[C@H](CC(=O)O)NC(=O)[C@@H](NC(=O)[C@H](CC(=O)O)NC(=S)Nc1ccc2c(c1)C(=O)OC21c2ccc(O)cc2Oc2cc(O)ccc21)[C@@H](C)O)C(C)C)[C@@H](C)CC)C(N)=O [Ser304] ({FITC}-DTDFVPPSPEEII-NH2)
Kd ([2]; KD, FP, BLM pSer304 peptide treated with λ phosphatase, 1 hour at 30 °C): ≥ 60 µM

Molecule: CC[C@H](C)[C@H](NC(=O)[C@H](Cc1ccccc1)NC(=O)CNC(=S)Nc1ccc2c(c1)C(=O)OC21c2ccc(O)cc2Oc2cc(O)ccc21)C(=O)N[C@@H](CC(=O)O)C(=O)N[C@@H](COP(=O)(O)O)C(=O)N[C@@H](CC(=O)O)C(=O)N[C@H](C(=O)N[C@@H](CC(=O)O)C(=O)N[C@H](C(=O)N[C@@H](CCC(=O)O)C(=O)N[C@@H](CCC(=O)O)C(=O)N[C@@H](CCC(=O)O)C(N)=O)C(C)C)[C@@H](C)OP(=O)(O)O [MDC1, reference compound] ({FITC}-GFID[pS]D[pT]DVEEE-NH2)
Kd [2]: 15 ± 1 µM
Kd [4]: 15 ± 1 µM

B1: FITC-labelled BLM pSer304 peptide (FITC-DTDFVPPpSPEEII-NH2) (peptide)
peptide: {FITC}-DTDFVPP[pS]PEEII-NH2
Kd [5]: 2.6 µM and 3.7 µM
Kd [6]: 45 ± 2 µM
Kd [7]: 36 ± 3 µM
Kd [8]: 6 ± 1 µM
Kd [9]: 33 ± 3 µM
Kd [10]: 3.9 ± 0.3 µM
Kd [11]: 70 ± 20 µM
Kd [12]: 320 ± 40 µM
Kd [13]: 18 ± 2 µM
Kd [14]: 53 ± 4 µM
Kd [15]: 6 ± 2 µM
Kd [16]: 3.2 ± 0.8 µM
Kd [17]: 42 ± 3 µM

B2: FITC-labelled BLM pSer338 peptide (FITC-KEDVLSTpSKDL-NH2) (peptide)
peptide: {FITC}-KEDVLST[pS]KDL-NH2
Kd [10]: 285 ± 10 µM

Other lines, results leading:

KD [1]: weaker; reference 2.6 ± 0.4
Molecule: BLM (Bloom syndrome, RecQ-like helicase) 297-309 (from UniProt P54132) λ phosphatase-treated pSer304 peptide

Kd [3]: 3 to 6 µM
Molecule: CC[C@H](C)[C@H](NC(=O)[C@@H](NC(=O)[C@H](CCC(=O)O)NC(=O)[C@H](CCC(=O)O)NC(=O)[C@@H]1CCCN1C(=O)[C@H](COP(=O)(O)O)NC(=O)[C@@H]1CCCN1C(=O)[C@@H]1CCCN1C(=O)[C@@H](NC(=O)[C@H](Cc1ccccc1)NC(=O)[C@H](CC(=O)O)NC(=O)[C@@H](NC(=O)[C@H](CC(=O)O)NC(=S)Nc1ccc2c(c1)C(=O)OC21c2ccc(O)cc2Oc2cc(O)ccc21)[C@@H](C)O)C(C)C)[C@@H](C)CC)C(N)=O [pSer304] ({FITC}-DTDFVPP[pS]PEEII-NH2)

Kd [2]: ≥ 300 µM
Molecule: CC(C)C[C@H](NC(=O)[C@H](CC(=O)O)NC(=O)[C@H](CCCCN)NC(=O)[C@H](COP(=O)(O)O)NC(=O)[C@@H](NC(=O)[C@H](CO)NC(=O)[C@H](CC(C)C)NC(=O)[C@@H](NC(=O)[C@H](CC(=O)O)NC(=O)[C@H](CCC(=O)O)NC(=O)[C@H](CCCCN)NC(=S)Nc1ccc2c(c1)C(=O)OC21c2ccc(O)cc2Oc2cc(O)ccc21)C(C)C)[C@@H](C)O)C(N)=O [pSer338] ({FITC}-KEDVLST[pS]KDL-NH2)

Kd [18]: 60 ± 10 µM
B3: Unphosphorylated Ser304 BLM peptide (FITC-DTDFVPPSPEEII-NH2) (peptide)
peptide: {FITC}-DTDFVPPSPEEII-NH2
